Only some compounds are listed: those with a hit (about 1.2% of all), similar ones and a draw of the others.
Rin1-Abl PPI inh: inhibitors of Rin1-Abl protein binding, primary screen, biochemical, TR-FRET; Tyrosine-protein kinase ABL1 (Homo sapiens) + Ras and Rab interactor 1 (Homo sapiens), …; inhibition, % at 7.35 µM; 360,000 compounds, 0.4% hits; in the data active = inhibition above about 5%, passing the limit was not always enough
ASAP1 inh: inhibitors of human ASAP1 ArfGAP activity, primary screen, biochemical, fluorescence polarization. ASAP1-stimulated ARF1 GTP hydrolysis, GDP FP detection. Arf-GAP with SH3 domain, ANK repeat and PH domain-containing protein 1 (Homo sapiens), …. inhibition, % at 16.5 µM. 360,000 compounds, 0.19% hits; in the data active = inhibition above about 25%
ARFGAP1 inhibitor: inhibitors of rat ARFGAP1 GAP activity, primary screen, biochemical, fluorescence polarization, GDP tracer | Arfgap1-stimulated ARF1 GTP hydrolysis, GDP FP detection | AID 651572, 2012 | 360,000 compounds, 0.26% hits | inhibition, % at 16.5 µM;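 active = inhibition above a per-plate limit, mean inhibition of low control wells plus 3 SD, cut at about 25% in these data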
Target sequence (Q62848 1-136 limits assumed): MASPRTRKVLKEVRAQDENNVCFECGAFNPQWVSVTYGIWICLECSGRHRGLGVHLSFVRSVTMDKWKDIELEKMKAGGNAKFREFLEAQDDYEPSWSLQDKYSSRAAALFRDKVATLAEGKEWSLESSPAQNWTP
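Replicates: Single well per compound | Assay system: Truncated rat Arfgap1 GAP domain | Control set: No-Arfgap1 wells (100%) versus DMSO full-reaction wells (0%) | Times: Enzyme reaction 120 min at 25 °C after 20 min preincubation | Reagent: Human ARF1(Δ1-17)-GTP substrate | Measured by: Tracer-displacement fluorescence polarization with EDTA stop, 620/688 nm | Measure: Percent inhibition of Arfgap1-stimulated GTP hydrolysis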
GalR3 antagonist: GalR3 antagonists in HEK293 cells, primary screen, cell-based, fluorescence readout; Galanin receptor type 3 (Homo sapiens), O60755; inhibition, % at 3 µM; HEK293 GalR3-CNG cAMP membrane potential fluorescence; galR3 body fused to GalR1 C-terminus; 360,000 compounds, 0.44% hits;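 active = inhibition above the screen-wide average plus 3 SD, cut at about 13% in these data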;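 also: forskolin and galanin both at EC90 stimulate the cells; cAMP rise reported by CNG channel membrane potential dye signal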
Target sequence (O60755 1-299 limits assumed): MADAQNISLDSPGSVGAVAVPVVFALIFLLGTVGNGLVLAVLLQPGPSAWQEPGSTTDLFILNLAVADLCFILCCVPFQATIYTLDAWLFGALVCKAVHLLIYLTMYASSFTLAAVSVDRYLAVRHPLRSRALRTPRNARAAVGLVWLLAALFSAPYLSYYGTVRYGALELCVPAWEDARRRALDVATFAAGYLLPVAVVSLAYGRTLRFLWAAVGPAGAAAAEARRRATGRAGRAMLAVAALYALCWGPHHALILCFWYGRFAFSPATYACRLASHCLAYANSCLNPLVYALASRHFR
ASAP1 inh confirm: ASAP1 GAP activity inhibitors, confirmation, biochemical, fluorescence polarization, human, triplicate; 620 compounds, 37% hits; shares compounds with ASAP1 inh; inhibition, % at 16.5 µM; ASAP1-stimulated Arf1 GTPase, GDP fluorescence polarization; AID 624431, 2012;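 active = mean inhibition over triplicates exceeds the hit threshold derived for the earlier primary screening run, cut at about 25% in these data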
A number is an active result.

Results for COc1ccc(C)c2sc(N3CCCC3)nc12 ?
Rin1-Abl PPI inh: inactive; ASAP1 inh: inactive; ARFGAP1 inhibitor: inactive; GalR3 antagonist: inactive

Results for Cc1nc2nc[nH]n2c(=O)c1NS(C)(=O)=O ?
Rin1-Abl PPI inh: inactive; ASAP1 inh: 26; ARFGAP1 inhibitor: inactive; GalR3 antagonist: inactive; ASAP1 inh confirm: inactive

How did CCOc1cc(C2CC(=O)N3CN(C4CCCCC4)CSC3=C2C#N)ccc1O (stereo not given) do in these assays?
Rin1-Abl PPI inh: inactive; ASAP1 inh: 26; ARFGAP1 inhibitor: inactive; ASAP1 inh confirm: inactive

How did O=C(c1cc(COc2ccc(F)cc2Cl)on1)N1CCCCC1c1cccnc1 (stereo not given) do in these assays?
Rin1-Abl PPI inh: inactive; ASAP1 inh: inactive; ARFGAP1 inhibitor: inactive; GalR3 antagonist: inactive

Results for O=C1C(=C(I)I)c2ccccc2-c2ccccc21 ?
Rin1-Abl PPI inh: inactive; ASAP1 inh: 38; ARFGAP1 inhibitor: inactive; GalR3 antagonist: inactive; ASAP1 inh confirm: inactive

Results for CCOc1ccc(NC(=S)NC(=O)/C=C/c2ccc(OC)c(OC)c2)c([N+](=O)[O-])c1 ?
Rin1-Abl PPI inh: inactive; ASAP1 inh: 35; ARFGAP1 inhibitor: inactive; GalR3 antagonist: inactive; ASAP1 inh confirm: inactive

What do the screens show for `O=C1COc2ccc(-c3csc(=Nc4ccc(OC(F)F)cc4)n3CC3CCCO3)cc2N1` (stereo not given)?
Rin1-Abl PPI inh: inactive; ASAP1 inh: inactive; ARFGAP1 inhibitor: inactive; GalR3 antagonist: inactive

Results for Brc1ccccc1C1Cc2nnccc2CN1 (stereo not given) ?
ASAP1 inh: inactive; ARFGAP1 inhibitor: inactive; GalR3 antagonist: inactive

What do the screens show for `COc1cccc(-n2nnc3c(=O)n(CC(=O)Nc4ccccc4C)cnc32)c1`?
Rin1-Abl PPI inh: inactive; ASAP1 inh: 32; ARFGAP1 inhibitor: inactive; ASAP1 inh confirm: inactive

Results for C[C@H](O)[C@@H]1C(=O)N2CCc3c([nH]c4cccc(-c5ccccc5)c34)[C@@H]2C[C@@H]1N(C)C(=O)c1ccco1 ?
ASAP1 inh: inactive; ARFGAP1 inhibitor: inactive; GalR3 antagonist: inactive

What do the screens show for `COC(=O)[C@]12C[C@H](CC(=O)NCc3cccc4ccccc34)C(=O)N(CCc3ccc(OC)c(OC)c3)C1=C[C@H](C(C)(C)C)O[C@@H]2C`?
ASAP1 inh: inactive; ARFGAP1 inhibitor: inactive; GalR3 antagonist: inactive

Results for Cc1ccc(-c2cc(C(=O)N/N=C/c3c(C)nn(-c4ccccc4)c3C)[nH]n2)cc1 ?
Rin1-Abl PPI inh: inactive; ASAP1 inh: 26; ARFGAP1 inhibitor: inactive; GalR3 antagonist: inactive; ASAP1 inh confirm: inactive

What do the screens show for `CN(C)c1ccc(/C=C/c2ccc3c4ccccc4ccc3[n+]2-c2ccccc2)cc1`?
Rin1-Abl PPI inh: inactive; ASAP1 inh: 86; ARFGAP1 inhibitor: 123; GalR3 antagonist: 18; ASAP1 inh confirm: 95

How did Cc1oc(-c2ccc(Cl)cc2)nc1CN1CCCC(C(=O)NC2CC2)C1 (stereo not given) do in these assays?
Rin1-Abl PPI inh: inactive; ASAP1 inh: inactive; ARFGAP1 inhibitor: inactive; GalR3 antagonist: inactive

What do the screens show for `COc1cccc(C2c3[nH]c4ccccc4c3C[C@H]3C(=O)N(C4CCN(Cc5ccccc5)CC4)CC(=O)N23)c1` (stereo not given in full)?
Rin1-Abl PPI inh: inactive; ASAP1 inh: inactive; ARFGAP1 inhibitor: inactive; GalR3 antagonist: inactive

Results for COC(=O)CC(=O)CC(NS(=O)(=O)c1ccc(C)cc1)c1ccccc1 (stereo not given) ?
ASAP1 inh: inactive; ARFGAP1 inhibitor: inactive; GalR3 antagonist: inactive

What do the screens show for `COc1cccc(-n2nnc3c(=O)n(Cc4ccc(Br)cc4)cnc32)c1`?
Rin1-Abl PPI inh: inactive; ASAP1 inh: 28; ARFGAP1 inhibitor: inactive; GalR3 antagonist: inactive; ASAP1 inh confirm: 35

What do the screens show for `CN(Cc1cccc2cnccc12)C(=O)c1cc(COc2ccc(F)cc2F)on1`?
Rin1-Abl PPI inh: inactive; ASAP1 inh: inactive; ARFGAP1 inhibitor: inactive; GalR3 antagonist: inactive

Results for CCc1cccc2c(C(=O)CN3C(=O)NC(C)(c4cccc5ccccc45)C3=O)c[nH]c12 (stereo not given) ?
Rin1-Abl PPI inh: inactive; ASAP1 inh: 32; ARFGAP1 inhibitor: inactive; GalR3 antagonist: inactive; ASAP1 inh confirm: 28

How did O=C(Cn1c2ccccc2c(=O)c2ccccc21)N/N=C/c1cc([N+](=O)[O-])ccc1N1CCCCCC1 do in these assays?
Rin1-Abl PPI inh: inactive; ASAP1 inh: 37; ARFGAP1 inhibitor: inactive; GalR3 antagonist: inactive; ASAP1 inh confirm: 40

Results for Cc1cccc(-c2cc(N3CCCN(C)CC3)n3nccc3n2)c1 ?
Rin1-Abl PPI inh: inactive; ASAP1 inh: inactive; ARFGAP1 inhibitor: inactive; GalR3 antagonist: inactive

How did COCCn1cnc2c(c1=O)c1nc3ccccc3nc1n2/N=C/c1ccc(OC)c(OC)c1 do in these assays?
Rin1-Abl PPI inh: inactive; ASAP1 inh: 33; ARFGAP1 inhibitor: inactive; GalR3 antagonist: inactive; ASAP1 inh confirm: 37

Results for O=C(NCC1CCN(C(=O)C(=O)c2cccs2)CC1)c1cccnc1 ?
ASAP1 inh: inactive; ARFGAP1 inhibitor: inactive; GalR3 antagonist: inactive

What do the screens show for `COC(=O)C1=C(C)N(C)C(=NCc2ccc3c(c2)OCO3)NC1c1ccc(Cl)cc1` (stereo not given)?
ASAP1 inh: inactive; ARFGAP1 inhibitor: inactive; GalR3 antagonist: inactive

What do the screens show for `CC(C)Cn1c(N)c(C(=O)CSc2ccccc2)c(=O)n(C)c1=O`?
Rin1-Abl PPI inh: inactive; ASAP1 inh: inactive; ARFGAP1 inhibitor: inactive; GalR3 antagonist: inactive

Results for COc1cc(N)c2ncccc2c1SC ?
Rin1-Abl PPI inh: inactive; ASAP1 inh: inactive; ARFGAP1 inhibitor: inactive; GalR3 antagonist: inactive

Results for CCOC(=O)c1cc(-c2ccc(OC)cc2)nc2c1c(C)nn2CCC#N ?
Rin1-Abl PPI inh: inactive; ASAP1 inh: inactive; ARFGAP1 inhibitor: inactive; GalR3 antagonist: inactive

How did CC(C)(C)S(=O)N1C[C@@H]2CC(=O)C(c3ccccc3)=C2[C@H]1CCO (stereo not given in full) do in these assays?
ASAP1 inh: inactive; ARFGAP1 inhibitor: inactive; GalR3 antagonist: inactive

How did Cc1nc2ccc(S(=O)(=O)Nc3ccc(-c4nc5cccnc5s4)cc3)cc2s1 do in these assays?
Rin1-Abl PPI inh: inactive; ASAP1 inh: 28; ARFGAP1 inhibitor: inactive; ASAP1 inh confirm: inactive

How did Cc1noc(C)c1NC(=O)N(C)C[C@H]1OCCCC[C@@H](C)Oc2ccc(NS(=O)(=O)c3ccccc3)cc2C(=O)N([C@H](C)CO)C[C@@H]1C do in these assays?
Rin1-Abl PPI inh: inactive; ASAP1 inh: 26; ARFGAP1 inhibitor: inactive; GalR3 antagonist: inactive; ASAP1 inh confirm: inactive

What do the screens show for `COC(=O)[C@]12C[C@H](CC(=O)NCCC(C)C)C(=O)N(Cc3ccc4c(c3)OCO4)C1=C[C@H](C(C)(C)C)O[C@@H]2C`?
ASAP1 inh: inactive; ARFGAP1 inhibitor: inactive; GalR3 antagonist: inactive

Screens (PubChem BioAssay)
